In ChEMBL document CHEMBL1122650, “Synthesis and central nervous system properties of 2-[(alkoxycarbonyl)amino]-4(5)-phenyl-2-imidazolines” (J Med Chem, 1984):
The source made the active and inactive calls. The calls are words filed in the database; no cut-off is given here.

Test system: not listed separately
Assay: HPLC capacity factor (k')
Assay type: ADME
Details: not given

SMILES	Log k'
CCOC(=O)NC1=NC(c2ccccc2)CN1C (stereo unspecified)	0.41
CCOC(=O)NC1=NC(c2cccc(Br)c2)CN1 (stereo unspecified)	0.77
COC(=O)NC1=NC(c2ccc(Cl)cc2)CN1C (stereo unspecified)	0.54
CCOC(=O)NC1=NC(c2ccc(CO)cc2)CN1C (stereo unspecified)	-0.29
COC(=O)NC1=NC(c2ccc(CO)cc2)CN1C (stereo unspecified)	-0.76
COC(=O)NC1=NC(c2ccc(C=O)cc2)CN1C (stereo unspecified)	-0.53
COC(=O)NC1=NC(c2ccc(C)cc2)CN1 (stereo unspecified)	0.3
CCOC(=O)NC1=NC(c2ccc(O)cc2)CN1C(C)C (stereo unspecified)	0.7

Test system: Mus musculus
Assay: Compound was evaluated in vivo for reserpine hypothermia after oral administration in mouse. Minimum active dose was reported, with the percent reversal at 10 mg/kg in parenthesis; I=inactive
Assay type: functional, organism-based
Set-up: dose 10 mg/kg
Details: not given
Method in brief: (§1)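 Male HLa (ICR) BR mice, 18-24 g, in groups of eight; reserpine 5 mg/kg ip given 2 h before oral test compound as aqueous solution. Rectal temperature taken hourly; 1-4-h hypothermia assessed by analysis of variance.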

SMILES	ED50
COC(=O)NC1=NC(c2ccc(C=O)cc2)CN1C (stereo unspecified)	inactive

Test system: Mus musculus
Assay: Evaluated in vivo for reserpine hypothermia after oral administration in mouse. Minimum active dose was reported; Inactive
Assay type: functional, organism-based
Details: not given
Method in brief: as §1

SMILES	ED50
COC(=O)NC1=NC(c2ccc(CO)cc2)CN1C (stereo unspecified)	inactive

Test system: Mus musculus
Assay: Compound was evaluated in vivo for reserpine hypothermia after oral administration in mouse. Minimum active dose was reported; Inactive
Assay type: functional, organism-based
Details: not given
Method in brief: as §1

SMILES	ED50
COC(=O)NC1=NC(c2ccc(Cl)cc2)CN1C (stereo unspecified)	inactive

Organism: Mus musculus
Assay: Evaluated for antagonism of reserpine induced hypothermia;I= Inactive
Assay type: functional, organism-based
Details: not given
Method in brief: as §1

SMILES	HYPO
CCOC(=O)NC1=NC(c2ccc(O)cc2)CN1C(C)C (stereo unspecified)	inactive

Organism: Mus musculus
Assay: Mouse behavior activity was determined; Inactive
Assay type: functional, organism-based
Details: not given
Method in brief: (§2)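 Male Simonsen (ICR) fBR mice, 18-24 g, groups of three, given 3, 10, 30, 100, 300 or 1000 mg/kg ip as aqueous solution and observed for behavioral profile; deaths followed up to 7 days.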

SMILES	Mouse behavior activity
CCOC(=O)NC1=NC(c2ccc(CO)cc2)CN1C (stereo unspecified)	inactive
COC(=O)NC1=NC(c2ccc(CO)cc2)CN1C (stereo unspecified)	inactive

Organism: Mus musculus
Assay: Mouse behavior activity was determined; Stimulant-Depressant Weak
Assay type: functional, organism-based
Details: not given
Method in brief: as §2

SMILES	Mouse behavior activity
CCOC(=O)NC1=NC(c2ccc(O)cc2)CN1C(C)C (stereo unspecified)	Stimulant-Depressant Weak

Organism: Mus musculus
Assay: Mouse behavior activity was determined; Dwk= Depressant Weak.
Assay type: functional, organism-based
Details: not given
Method in brief: as §2

SMILES	Mouse behavior activity
COC(=O)NC1=NC(c2ccc(C)cc2)CN1 (stereo unspecified)	Depressant - weak

Organism: Mus musculus
Assay: Mouse behavior activity was determined;D= Depressant
Assay type: functional, organism-based
Details: not given
Method in brief: as §2

SMILES	Mouse behavior activity
COC(=O)NC1=NC(c2ccc(Cl)cc2)CN1C (stereo unspecified)	Depressant

Organism: Mus musculus
Assay: Mouse behavior activity was determined; Dwk= Depressant(Weak)
Assay type: functional, organism-based
Details: not given
Method in brief: as §2

SMILES	Mouse behavior activity
COC(=O)NC1=NC(c2ccc(C=O)cc2)CN1C (stereo unspecified)	Depressant - weak

Organism: Mus musculus
Assay: Compound was evaluated for maximal electroshock antagonism (MES) against mice;I= Inactive
Assay type: functional, organism-based
Details: not given
Method in brief: (§3)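 Male HLa (ICR) BR mice, groups of eight to ten, dosed ip (aqueous solution) 15 min before transcorneal electroshock (50 mA, 0.2 s). End point: abolition of tonic hind-limb extension; quantal ED50 by Litchfield-Wilcoxon.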

SMILES	ED50
CCOC(=O)NC1=NC(c2cccc(Br)c2)CN1 (stereo unspecified)	inactive

Organism: Mus musculus
Assay: Compound was evaluated for maximal electroshock antagonism (MES) against mice
Assay type: functional
Details: not given
Method in brief: as §3

SMILES	ED50
CCOC(=O)NC1=NC(c2ccccc2)CN1C (stereo unspecified)	78 mg/kg
COC(=O)NC1=NC(c2ccc(Cl)cc2)CN1C (stereo unspecified)	66 mg/kg

Organism: Mus musculus
Assay: Compound was evaluated for maximal electroshock antagonism (MES) against mice; I=inactive
Assay type: functional, organism-based
Details: not given
Method in brief: as §3

SMILES	ED50
COC(=O)NC1=NC(c2ccc(C=O)cc2)CN1C (stereo unspecified)	inactive

Organism: Mus musculus
Assay: Compound was evaluated for maximal electroshock antagonism (MES) against mice; Inactive
Assay type: functional, organism-based
Details: not given
Method in brief: as §3

SMILES	ED50
CCOC(=O)NC1=NC(c2ccc(CO)cc2)CN1C (stereo unspecified)	inactive
COC(=O)NC1=NC(c2ccc(CO)cc2)CN1C (stereo unspecified)	inactive
CCOC(=O)NC1=NC(c2ccc(O)cc2)CN1C(C)C (stereo unspecified)	inactive

Organism: Mus musculus
Assay: Compound was evaluated for maximal electroshock antagonism (MES) against mice; Inactive.
Assay type: functional, organism-based
Details: not given
Method in brief: as §3

SMILES	ED50
COC(=O)NC1=NC(c2ccc(C)cc2)CN1 (stereo unspecified)	inactive

Test system: Mus musculus
Assay: Compound was evaluated in vivo for reserpine hypothermia after oral administration in mouse. Minimum active dose was reported; rigidity was potentiated by compound.
Assay type: functional, organism-based
Details: not given
Method in brief: as §1

SMILES	P
CCOC(=O)NC1=NC(c2ccccc2)CN1C (stereo unspecified)	rigidity was potentiated by compound

Organism: Mus musculus
Assay: Righting ability was determined in mice before rapid rolling (unaroused)
Assay type: functional
Details: not given
Method in brief: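 Male Simonsen (ICR) fBR mice, 18-24 g, groups of ten, dosed with aqueous compound. Righting ability checked before (unaroused) and after (aroused) rapid rolling in the hand; ED50 by Litchfield-Wilcoxon method.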

SMILES	Loss of righting reflex
CCOC(=O)NC1=NC(c2ccccc2)CN1C (stereo unspecified)	100 mg/kg

Organism: Mus musculus
Assay: Mouse behavior activity was determined; S-D=Stimulant-Depressant
Assay type: functional, organism-based
Details: not given
Method in brief: as §2

SMILES	Mouse behavior activity
CCOC(=O)NC1=NC(c2ccccc2)CN1C (stereo unspecified)	Stimulant-Depressant

Organism: Mus musculus
Assay: Evaluated for antagonism of reserpine induced hypothermia
Assay type: functional
Details: not given
Method in brief: as §1

SMILES	HYPO
CCOC(=O)NC1=NC(c2ccccc2)CN1C (stereo unspecified)	<0.5 mg/kg
CCOC(=O)NC1=NC(c2cccc(Br)c2)CN1 (stereo unspecified)	<0.5 mg/kg
COC(=O)NC1=NC(c2ccc(CO)cc2)CN1C (stereo unspecified)	<0.5 mg/kg
COC(=O)NC1=NC(c2ccc(C=O)cc2)CN1C (stereo unspecified)	>0.5 mg/kg
COC(=O)NC1=NC(c2ccc(C)cc2)CN1 (stereo unspecified)	>20 mg/kg

Test system: not listed separately
Assay: Lethal dose in mouse, in groups of ten
Assay type: toxicity, organism-based
Details: in vivo

SMILES	LD50
CCOC(=O)NC1=NC(c2ccccc2)CN1C (stereo unspecified)	200 mg/kg
COC(=O)NC1=NC(c2ccc(Cl)cc2)CN1C (stereo unspecified)	200 mg/kg
CCOC(=O)NC1=NC(c2ccc(CO)cc2)CN1C (stereo unspecified)	500 mg/kg
COC(=O)NC1=NC(c2ccc(CO)cc2)CN1C (stereo unspecified)	> 1000 mg/kg
COC(=O)NC1=NC(c2ccc(C=O)cc2)CN1C (stereo unspecified)	> 300 mg/kg
COC(=O)NC1=NC(c2ccc(C)cc2)CN1 (stereo unspecified)	> 1000 mg/kg
CCOC(=O)NC1=NC(c2ccc(O)cc2)CN1C(C)C (stereo unspecified)	200 mg/kg
